Assay results published in ChEMBL document CHEMBL1122808, “Substituent effects on reactivity and spectral parameters of cephalosporins” (J Med Chem, 1984).
Where “and” joins values, the source holds several entries; their conditions need not be identical. Identical values can stand only once.

Assay: Hydrolysis rate constant at pH 9.6
Assay type: ADME
Conditions: buffer
Summary of the method: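 Alkaline hydrolysis was followed by UV spectrophotometry on aqueous cephalosporin solutions at 6 × 10^-4 M and 35.0 ± 0.1 °C, with pH held at 9.60 ± 0.02 by borate buffer.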

k [h⁻¹]	SMILES
0.019	O=C(Cc1cccs1)NC1C(=O)N2C(C(=O)O)=C(CSC3=CCC=CC3)CSC12 (configuration not stated)
0.058	CC1=C(C(=O)O)N2C(=O)[C@@H](NC(=O)[C@H](N)c3ccccc3)[C@H]2SC1 [CEPHALEXIN ANHYDROUS]
> 3	CC(=O)OCC1=C(C(=O)O)N2C(=O)C(NC(=O)NCc3cccs3)C2SC1 (configuration not stated)
0.147	CC(=O)OCC1=C(C(=O)O)N2C(=O)C(NC(=O)Cc3cccs3)C2SC1 (configuration not stated)
0.122	Cn1nnnc1SCC1=C(C(=O)O)N2C(=O)C(NC(=O)C(C(=O)[O-])c3cccs3)C2SC1.[Na+] (configuration not stated)
0.105	Cc1nc(CC(=O)NC2C(=O)N3C(C(=O)O)=C(CSc4nnc(C)o4)CSC23)no1 (configuration not stated)
0.021	CC1=C(C(=O)O)N2C(=O)C(NC(=O)Cc3noc(C)n3)C2SC1 (configuration not stated)
0.53	O=C(Cc1cccs1)NC1C(=O)N2C(C(=O)[O-])=C(C[n+]3ccccc3)CSC12 (configuration not stated)
0.107	Cc1nnc(SCC2=C(C(=O)O)N3C(=O)[C@@H](NC(=O)Cn4cnnn4)[C@H]3SC2)s1 [CEFAZOLIN]
0.026	Cc1nc(CC(=O)NC2C(=O)N3C(C(=O)O)=C(CSc4c[nH]nn4)CSC23)no1 (configuration not stated)
0.067	CCN(CC)C(=S)SCC1=C(C(=O)O)N2C(=O)C(NC(=O)Cc3cccs3)C2SC1 (configuration not stated)
0.157	CC(=O)OCC1=C(C(=O)O)N2C(=O)C(NC(=O)CSc3ccncc3)C2SC1 (configuration not stated)
0.112	CC(C(=O)NC1C(=O)N2C(C(=O)O)=C(CSc3nnnn3C)CSC12)c1cccs1 (configuration not stated)
0.028	O=C(Cc1cccs1)NC1C(=O)N2C(C(=O)O)=C(CSc3c[nH]nn3)CSC12 (configuration not stated)
0.57	NC(=O)c1ccc[n+](CC2=C(C(=O)[O-])N3C(=O)C(NC(=O)Cc4cccs4)C3SC2)c1 (configuration not stated)
0.095	O=C(Cc1cccs1)NC1C(=O)N2C(C(=O)O)=C(CSc3nc4ccccc4s3)CSC12 (configuration not stated)
0.126	Cn1nnnc1SCC1=C(C(=O)O)N2C(=O)C(NC(=O)Cc3cccs3)C2SC1 (configuration not stated)
0.056	CC1=C(C(=O)O)N2C(=O)C(NC(=O)C(N)C3=CCC=CC3)C2SC1 (configuration not stated)
0.12	Cc1nnc(SCC2=C(C(=O)O)N3C(=O)C(NC(=O)Cc4cccs4)C3SC2)s1 (configuration not stated)
0.21	Cn1nnnc1SCC1=C(C(=O)O)N2C(=O)C(NC(=O)C(Br)c3cccs3)C2SC1 (configuration not stated)
0.104	Cc1nc(CC(=O)NC2C(=O)N3C(C(=O)O)=C(CSc4nnc(C)s4)CSC23)no1 (configuration not stated)

SMILES	k [h⁻¹]
CC(=O)OCC1=C(C(=O)O)N2C(=O)[C@@H](N)[C@H]2SC1	0.037
CC1=C(C(=O)O)N2C(=O)C(NC(=O)Cc3ccccc3)C2SC1 (configuration not stated)	0.017

Assay: Hydrolysis rate constant at pH 10
Assay type: ADME
Conditions: buffer

k	SMILES
0.145 h⁻¹	CC1=C(C(=O)O)N2C(=O)[C@@H](NC(=O)[C@H](N)c3ccccc3)[C@H]2SC1 [CEPHALEXIN ANHYDROUS]
0.349 h⁻¹ and 0.3 h⁻¹	CC(=O)OCC1=C(C(=O)O)N2C(=O)C(NC(=O)Cc3cccs3)C2SC1 (configuration not stated)
0.378 h⁻¹	CC(=O)OCC1=C(C(=O)O)N2C(=O)C(NC(=O)COc3ccccc3)C2SC1 (configuration not stated)
0.675 h⁻¹ and 1.08 h⁻¹	O=C(Cc1cccs1)NC1C(=O)N2C(C(=O)[O-])=C(C[n+]3ccccc3)CSC12 (configuration not stated)
0.217 h⁻¹	Cc1nnc(SCC2=C(C(=O)O)N3C(=O)[C@@H](NC(=O)Cn4cnnn4)[C@H]3SC2)s1 [CEFAZOLIN]
0.038 h⁻¹	CC1=C(C(=O)O)N2C(=O)C(NC(=O)Cc3cccs3)C2SC1 (configuration not stated)
0.079 h⁻¹	CSCC1=C(C(=O)O)N2C(=O)C(NC(=O)Cc3cccs3)C2SC1 (configuration not stated)
0.049 h⁻¹	CC1=C(C(=O)O)N2C(=O)C(NC(=O)COc3ccccc3)C2SC1 (configuration not stated)
0.084 h⁻¹	O=C(COc1ccccc1)NC1C(=O)N2C(C(=O)O)=C(CO)CSC12 (configuration not stated)
0.36 h⁻¹	CC(=O)OCC1=C(C(=O)O)N2C(=O)C(NC(=O)Cc3ccccc3)C2SC1 (configuration not stated)
0.067 h⁻¹	CC1=C(C(=O)O)N2C(=O)C(NC(=O)C(N)C3=CCC=CC3)C2SC1 (configuration not stated)
0.857 h⁻¹	O=C(COc1ccccc1)NC1C(=O)N2C(C(=O)[O-])=C(C[n+]3ccccc3)CSC12 (configuration not stated)

SMILES	k
CC1=C(C(=O)O)N2C(=O)C(N)C2SC1 (configuration not stated)	0.0097 h⁻¹
CC1=C(C(=O)O)N2C(=O)C(NC(=O)Cc3ccccc3)C2SC1 (configuration not stated)	0.033 h⁻¹
